{"data": "Published values gathered from unrelated publications", "target": "Serine/threonine-protein kinase 24 (STK24, Homo sapiens, UniProt Q9Y6E0)", "note": "Lines come from different studies, so protocols differ."}
{"SMILES": "CCCCN(CCCC)C(=O)CN1C[C@@H](c2cc(OC)c3c(c2)OCO3)[C@H](C(=O)O)[C@H]1CC(C)(C)CCC", "assay": "cell-free assay, competition with immobilised ligand", "conditions": "1 µM", "remaining binding [%]": 93.9}
{"SMILES": "O=C(c1ccc(Nc2ncc(Cl)c(-c3cc4ccccc4s3)n2)cc1)N1CCC(N2CCCC2)CC1", "assay": "binding, competition with immobilised ligand", "conditions": "1 µM", "remaining binding [%]": 92}
{"SMILES": "O=C(NCc1ncc(C(F)(F)F)cc1Cl)c1ccc2c(c1)C1(CCS(=O)(=O)CC1)[C@@H](C1CC1)N2S(=O)(=O)c1ccc(F)cc1", "assay": "cell-free assay, competition with immobilised ligand", "conditions": "1 µM", "remaining binding [%]": 100}
{"SMILES": "c1cncc(-c2cccc(Nc3nccc(NC4CCCCC4)n3)c2)c1", "assay": "binding, competition with immobilised ligand", "conditions": "10 µM", "remaining binding [%]": 93}
{"SMILES": "Nc1ncc2c(n1)-c1c([nH]c3ccc(C#CC4CC4)cc13)CCCC2", "assay": "binding, competition with immobilised ligand", "conditions": "1 µM", "remaining binding [%]": 80}
{"SMILES": "O=C(NCCCN1CCOCC1)c1ccc(Nc2ncc(Cl)c(-c3ccc(Cl)s3)n2)cc1", "assay": "binding, competition with immobilised ligand", "conditions": "1 µM", "remaining binding [%]": 17}
{"SMILES": "CN(C)c1nccc(-c2cnc3ncccn23)n1", "assay": "binding", "conditions": "1 µM", "remaining binding [%]": 94}
{"SMILES": "Cn1nc(C(=O)NCc2ccc(C(=O)O)cc2)cc1-c1ccc2[nH]ccc2c1", "assay": "cell-free assay, competition with immobilised ligand", "conditions": "0.1 µM", "remaining binding [%]": 97}
{"SMILES": "CC1CCCN1c1nccc(-c2cnn3ncccc23)n1 (stereo not shown)", "assay": "binding", "conditions": "1 µM", "remaining binding [%]": 100}
{"SMILES": "COc1cnc(Nc2cccc(S(N)(=O)=O)c2)nc1N1CCN(c2ccccc2)C(=O)C1", "assay": "binding, competition with immobilised ligand", "conditions": "1 µM", "remaining binding [%]": 97}
{"SMILES": "CCS(=O)(=O)c1cc2cc(C[C@](O)(CC(C)(C)c3ccc(F)cc3C(N)=O)C(F)(F)F)[nH]c2cn1", "assay": "cell-free assay, competition with immobilised ligand", "conditions": "1 µM", "remaining binding [%]": 86}
{"SMILES": "c1cnn2ncc(-c3ccnc(N4CCC45COC5)n3)c2c1", "assay": "binding", "conditions": "1 µM", "remaining binding [%]": 74}
{"SMILES": "Cc1cnc(Nc2ccc(C(=O)N3CCC(N4CCCC4)CC3)cc2)nc1-c1cc2ccccc2s1", "assay": "binding, competition with immobilised ligand", "conditions": "1 µM", "remaining binding [%]": 84}
{"SMILES": "O=C(NS(=O)(=O)c1ccc(NCC2CCOCC2)c([N+](=O)[O-])c1)c1ccc(N2CCN(Cc3ccc(C(F)(F)F)cc3-c3ccc(Cl)cc3)CC2)cc1Oc1cnc2[nH]ccc2c1", "assay": "cell-free assay, competition with immobilised ligand", "conditions": "1 µM", "remaining binding [%]": 100}
{"SMILES": "COc1ccnn2ncc(-c3ccnc(N(C)C)n3)c12", "assay": "binding", "conditions": "1 µM", "remaining binding [%]": 100}
{"SMILES": "Cc1nc(Cc2cccc(C(F)(F)F)c2)sc1-c1ccc(C(N)=O)nc1", "assay": "cell-free assay, competition with immobilised ligand", "conditions": "1 µM", "remaining binding [%]": 100}
{"SMILES": "O=C(Nc1c[nH]nc1C(=O)NC1CCNCC1)c1cc(F)cc(F)c1", "assay": "binding, competition with immobilised ligand", "conditions": "1 µM", "remaining binding [%]": 91}
{"SMILES": "N[C@@H]1CCN(c2nccc(-c3cnn4ncccc34)n2)C1", "assay": "binding", "conditions": "1 µM", "remaining binding [%]": 100}
{"SMILES": "COc1cnc(Nc2cccc(S(N)(=O)=O)c2)nc1N1CCN(c2ccccc2)CC1", "assay": "binding, competition with immobilised ligand", "conditions": "1 µM", "remaining binding [%]": 82}
